Measurements collected from several papers.
Protocols differ between the studies behind these lines.
Cell line: NCI-H460
Effect on: cell growth or viability

CS(=O)(=O)CCNCc1ccc(-c2ccc3ncnc(Nc4ccc(OCc5cccc(F)c5)c(Cl)c4)c3c2)o1
EC50 (MTT; 72 h): 32 µM

COc1ccc(C(=O)/C=C/c2cccc3ccccc23)cc1S(N)(=O)=O
inhibition (SRB; 10 µM): 98%

COc1cc(N(C)CCN(C)C)c(NC(=O)C=C(C)C)cc1Nc1nc(Nc2cnn(C)c2)c2sccc2n1
IC50 (MTT): 1320 nM

COc1ccc(C(=O)/C=C/c2ccc(Cl)c(Cl)c2)cc1S(N)(=O)=O
GI50 (SRB; 48 h): 2800 nM

S=C([S][Au-][P+](CCCCCC[P+]([Au-][S]C(=S)n1cccn1)(c1ccccc1)c1ccccc1)(c1ccccc1)c1ccccc1)n1cccn1
GI50 (SRB): 1430 nM

C=C(c1ccc(C(=O)O)cc1)c1cc2c(cc1C)C(C)(C)CCC2(C)C
EC50 (MTT; 72 h): 52 µM

CCc1n(Cc2ccc3ccccc3n2)cc[n+]1Cc1ccc2ccccc2n1
TGI (SRB): 11.9 µM

COc1ccc(C(=O)/C=C/c2ccccc2Br)cc1S(N)(=O)=O
GI50 (SRB; 48 h): 2000 nM

Cc1n(Cc2ccc3ccccc3n2)cc[n+]1Cc1ccc2ccccc2c1
TGI (SRB): 14.4 µM

C=CC(=O)Nc1cc(Nc2nc(N3CCc4sccc4C3)c3cccnc3n2)c(OC)cc1N1CCSCC1
IC50 (MTT): 229 nM

COc1ccc(C(=O)/C=C/c2cc3c(cc2Br)OCO3)cc1S(N)(=O)=O
GI50 (SRB; 48 h): 4000 nM

C=CC(=O)Nc1cc(Nc2nc(N3CCc4sccc4C3)c3cccnc3n2)c(OC)cc1N1CCC(N(C)C)CC1
IC50 (MTT): 558 nM

COc1ccc(-c2ccc(-c3ccc(C(=N)N)nc3)s2)cc1
GI50 (SRB): 520 nM

c1ccc2cc(Cn3cc[n+](Cc4ccc5ccccc5c4)c3)ccc2c1
TGI (SRB): 10.4 µM

C=CC(=O)Nc1cc(Nc2nc(N3CCc4sccc4C3)c3cccnc3n2)c(OC)cc1N1CCN(C(C)=O)CC1
IC50 (MTT): > 50000 nM

COc1ccc(C(=O)/C=C/c2ccc3ccccc3c2)cc1S(N)(=O)=O
GI50 (SRB; 48 h): 3000 nM

C=C(Cl)C(=O)Nc1cc(Nc2nc(N3CCCC3)c3sccc3n2)c(OC)cc1N(C)CCN(C)C
IC50 (MTT): 6480 nM

COc1ccc(C(=O)/C=C/c2cccc(Cl)c2Cl)cc1S(N)(=O)=O
GI50 (SRB; 48 h): 1900 nM

CCCc1n(Cc2ccc3ccccc3n2)cc[n+]1Cc1ccc2ccccc2n1
TGI (SRB): 11.7 µM

C=CC(=O)Nc1cc(Nc2nc(N3CCc4sccc4C3)c3cccnc3n2)c(OC)cc1N1CCOCC1
IC50 (MTT): > 50000 nM

COc1cc(-c2ccc(-c3ccc(C(=N)N)nc3)s2)cc(OC)c1OC
GI50 (SRB): 2100 nM
